Compound activity: PubChem, several laboratories
In the library only some 2.8% were active in any assay of this set; here they are far more common.
PGE2 EP2 inh = human EP2 receptor antagonists, primary screen, TR-FRET cAMP, C6 glioma cells; Prostaglandin E2 receptor EP2 subtype (Homo sapiens), P43116; C6 glioma cells expressing human EP2; cells stimulated with saturating PGE2; inhibition, % at 25 µM; hit rate 0.52% among 260,000;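 active means percent inhibition above 40 after rounding to a whole number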;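 further: rat C6 glioma host cells with rolipram phosphodiesterase inhibitor present; the protocol text gives 20 µM as final concentration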
Target sequence (P43116 whole entry, looked up): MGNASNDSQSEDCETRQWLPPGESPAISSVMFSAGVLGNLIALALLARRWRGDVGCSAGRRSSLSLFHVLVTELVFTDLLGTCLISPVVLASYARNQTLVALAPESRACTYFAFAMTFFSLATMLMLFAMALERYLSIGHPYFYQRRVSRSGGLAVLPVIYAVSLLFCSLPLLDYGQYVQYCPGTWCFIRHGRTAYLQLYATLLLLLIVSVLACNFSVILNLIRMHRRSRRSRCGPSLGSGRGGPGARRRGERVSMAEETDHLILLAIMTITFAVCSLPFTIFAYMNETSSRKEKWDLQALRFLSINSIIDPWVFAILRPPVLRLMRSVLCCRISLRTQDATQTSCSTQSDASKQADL
NPY2 pot ag = NPY-Y2 potentiators or agonists, primary screen, cell-based; activation, % at 3.6 µM; Neuropeptide Y receptor type 2 (Homo sapiens), P49146; cells expressing NPY-Y2, potentiator/agonist read-out; hit rate 0.45% among 220,000; in the data active means activation above about 27%;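 further: cells stimulated with NPY near EC25 plus isoproterenol at EC100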
NPY Y1 blocker = NPY-Y1 receptor antagonists, primary screen, cell-based; HEK293-CNG Y1 cells, membrane potential fluorescence; NPY at EC95, then isoproterenol; Neuropeptide Y receptor type 1 (Homo sapiens), P25929; hit rate 1% among 200,000; inhibition, % at 3.6 µM; AID 1040, 2008;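 active means inhibition above the campaign mean inhibition of all tested compounds plus 3 SD, cut at about 20% in these data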
Target sequence (P25929 whole entry, looked up): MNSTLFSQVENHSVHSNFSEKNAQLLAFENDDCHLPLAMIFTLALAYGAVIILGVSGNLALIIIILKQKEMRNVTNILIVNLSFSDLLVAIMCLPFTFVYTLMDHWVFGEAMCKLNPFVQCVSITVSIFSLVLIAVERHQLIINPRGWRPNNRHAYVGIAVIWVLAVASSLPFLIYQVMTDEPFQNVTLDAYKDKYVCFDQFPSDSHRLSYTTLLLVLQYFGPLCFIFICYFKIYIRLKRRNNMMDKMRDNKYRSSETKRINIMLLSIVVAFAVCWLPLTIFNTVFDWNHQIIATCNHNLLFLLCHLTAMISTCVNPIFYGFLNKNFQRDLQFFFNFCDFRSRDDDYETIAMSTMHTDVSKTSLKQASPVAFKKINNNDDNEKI
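Material: HEK293 cells co-expressing NPY Y1 receptor and cyclic-nucleotide gated channel. Timing: compound incubation 1 h at room temperature, readout 45 min post-stimulation. Signal: fluorescence, membrane potential probe.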
NPY Y2 blocker = NPY-Y2 receptor antagonists, primary screen, cell-based | NPY-Y2 expressing cells, antagonist mode | hit rate 0.99% among 140,000 | inhibition, % at 2.7 µM | Neuropeptide Y receptor type 2 (Homo sapiens), P49146 | AID 793, 2007; in the data active means inhibition above about 17%
EP2 modulator = EP2 receptor modulators, cAMP readout, primary screen, cell-based, HTRF cAMP, PGE2 stimulation | induction, % at 25 µM | Prostaglandin E2 receptor EP2 subtype (Homo sapiens), P43116 | AID 940, 2007 | hit rate 0.83% among 260,000 | EP2-expressing cells, cAMP HTRF FRET, PGE2 co-stimulation;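 active means compounds whose cAMP rise, as percent of the full-agonist control response, exceeds 60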;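 further: rat C6 glioma line stably carrying human EP2 under a CMV promoter; the protocol text gives 20 µM as final concentration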
NPY-Y1 PAM-ag = NPY-Y1 receptor potentiators or agonists, primary screen, cell-based; AID 1304, 2008; hit rate 0.37% among 220,000; activation, % at 3.6 µM; Neuropeptide Y receptor type 1 (Homo sapiens), P25929; NPY-Y1 expressing cells, potentiator/agonist activation; in the data active means activation above about 33%, passing the limit was not always enough;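 further: cells stimulated with NPY at EC10 then isoproterenol at EC100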
NPY-Y1 antag ct = NPY-Y1 receptor antagonists, selectivity check, counter-screen for NPY-Y2 antagonist project, cell-based; shares compounds with NPY Y2 blocker; cell-based NPY-Y1 antagonism counterscreen; inhibition, % at 3.6 µM; hit rate 19% among 710; AID 1256, 2008; in the data active means inhibition above about 20%;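 further: cells challenged with NPY then isoproterenol with cAMP sensed through a CNG channel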
NPY2 antag conf = NPY-Y2 receptor antagonists, retest of hits, confirmation, HEK293-CNG cells, membrane potential fluorescence, triplicate | AID 1257, 2008 | inhibition, % at 2.8 µM | hit rate 32% among 710 | shares compounds with NPY Y2 blocker | HEK293 NPY-Y2 CNG channel;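 active means mean inhibition of triplicate wells above the hit cutoff set in the primary screen, cut at about 17% in these data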
Large screens that a line does not name were inactive (follow-up assays come after a bar, where shown).

Brc1cccc(CNc2nc3ccccc3n2CCN2CCCCC2)c1	none (no result: NPY Y1 blocker, NPY Y2 blocker)
CO/N=C(/CS(=O)Cc1ccc(Cl)cc1)c1ccc(Cl)cc1 (centres undefined)	NPY Y2 blocker 18 | NPY-Y1 antag ct inactive | NPY2 antag conf inactive
CCOc1ccc2nc(NC(=O)CS(=O)(=O)c3ccccc3)sc2c1	none
COc1cc(/C=C2\SC(=Nc3c(C)n(C)n(-c4ccccc4)c3=O)NC2=O)ccc1O	NPY Y1 blocker 20, NPY Y2 blocker 31 | NPY-Y1 antag ct 48 | NPY2 antag conf 74
COc1ccc2c(c1)C(=O)CC1(CCN(C(=O)OC(C)(C)C)CC1)O2	none (no result: NPY2 pot ag, NPY Y1 blocker, NPY Y2 blocker, NPY-Y1 PAM-ag)
COCCNC(=O)CSc1nc(-c2ccc(F)cc2)cc(C(F)(F)F)n1	none (no result: NPY2 pot ag, NPY Y1 blocker, NPY Y2 blocker, NPY-Y1 PAM-ag)
Cc1onc(-c2ccccc2Cl)c1C(=O)Nc1sc2c(c1C#N)CCC2	NPY Y2 blocker 26 | NPY-Y1 antag ct inactive | NPY2 antag conf 18
O=S(=O)(NC1C2CCCCC21)c1cccc2nsnc12 (centres undefined)	none (no result: NPY2 pot ag, NPY Y1 blocker, NPY Y2 blocker, NPY-Y1 PAM-ag)
C=CCNCc1cc2c(C(C)(C)C)nn(-c3ccc(F)cc3)c2[nH]c1=O	none (no result: NPY2 pot ag, NPY Y1 blocker, NPY Y2 blocker, NPY-Y1 PAM-ag)
N#CCSc1nnc(COc2cccc3ccccc23)n1-c1ccccc1	none
CC(C)C(=O)c1ccc(O)c(O)c1	none (no result: NPY Y1 blocker, NPY Y2 blocker)
CCC(CN1CCOCC1)NC(=O)Cc1csc(-c2cccc(Cl)c2)n1 (centres undefined)	none (no result: NPY2 pot ag, NPY Y1 blocker, NPY Y2 blocker, NPY-Y1 PAM-ag)
COc1ccc(-c2nc(C#N)c(NCCCN(C)C)o2)cc1OC	none
COc1cccc(-c2cc(C(=O)Nc3ccc([N+](=O)[O-])cn3)c3ccccc3n2)c1	NPY Y2 blocker 26 | NPY-Y1 antag ct 37 | NPY2 antag conf 52
CCCn1c(CCC(=O)O)nc2cc(S(=O)(=O)N(CC)CC)ccc21	none (no result: NPY Y1 blocker, NPY Y2 blocker)
COC(=O)c1ccc(OC)c(CSc2nnc(COc3ccc(Cl)cc3)o2)c1	NPY Y2 blocker 27 | NPY-Y1 antag ct 25 | NPY2 antag conf 19
O=C1c2ccccc2NC(c2ccc(Cl)cc2Cl)N1Cc1ccccc1 (centres undefined)	NPY Y2 blocker 28, EP2 modulator 61 | NPY-Y1 antag ct inactive | NPY2 antag conf inactive
Cc1cccc(-c2cc(C(=O)Nc3ccc4c(c3)OCCO4)c3ccccc3n2)c1	NPY Y2 blocker 26 (no result: PGE2 EP2 inh) | NPY-Y1 antag ct 26 | NPY2 antag conf 43
CNC(=O)C(=O)NCCN1CCOCC1	none (no result: NPY2 pot ag, NPY Y1 blocker, NPY Y2 blocker, NPY-Y1 PAM-ag)
COc1ccc2c(c1)S/C(=C\C(=O)c1ccncc1)N2C	none
Nc1nc2sc3c(c2c(=O)s1)CCCC3	none
O=C(NC1CCCC1)C(c1ccsc1)N(CCc1ccccc1)C(=O)Cc1cccs1 (centres undefined)	NPY Y2 blocker 34 | NPY-Y1 antag ct 21 | NPY2 antag conf inactive
COC(=O)c1ccc(C2C(Oc3ccccc3)C(=O)N2CCc2ccc(F)cc2)cc1 (centres undefined)	NPY Y2 blocker 24 | NPY-Y1 antag ct 30 | NPY2 antag conf inactive
CCOC(=O)N(NC(=O)C(O)(C(C)C)C(C)C)c1ccccc1	none (no result: NPY Y2 blocker)
N=c1c2c(-c3ccccc3)c(-c3ccccc3)n(Cc3ccco3)c2ncn1Cc1ccccc1	NPY2 pot ag 54, NPY Y2 blocker 21, NPY-Y1 PAM-ag 56 | NPY-Y1 antag ct inactive | NPY2 antag conf inactive
COc1cccc(CNc2nc3ccccc3n2CCN2CCCCC2)c1	NPY Y2 blocker 19 | NPY-Y1 antag ct inactive | NPY2 antag conf inactive
CCN(CC)c1ccc(C(=O)OCC(=O)Nc2ccccc2-c2ccccc2)cc1	NPY Y2 blocker 21 | NPY-Y1 antag ct inactive | NPY2 antag conf inactive
Cc1cc2c(cc3c(=O)n(CC(=O)NCC4CC4)nc(C)n32)o1	none (no result: PGE2 EP2 inh, NPY2 pot ag, NPY Y1 blocker, NPY Y2 blocker, NPY-Y1 PAM-ag)
Cc1ccc(-n2c(SCC(=O)NC3CCCC3)nnc2-c2ccncc2)cc1	none (no result: NPY2 pot ag, NPY Y1 blocker, NPY Y2 blocker, NPY-Y1 PAM-ag)
COCCn1c(-c2ccc(Cl)cc2)cnc1SCC(=O)NCc1cccs1	NPY Y2 blocker 18 | NPY-Y1 antag ct inactive | NPY2 antag conf inactive
Cc1nc2ccc(F)cc2cc1C(=O)Nc1ccc(Cl)c(Cl)c1	NPY Y2 blocker 23 | NPY-Y1 antag ct inactive | NPY2 antag conf 31
CCOc1ccc2nc(NC(=O)CS(=O)(=O)c3ccc(C)cc3)sc2c1	NPY Y2 blocker 25 | NPY-Y1 antag ct inactive | NPY2 antag conf 18
Cc1ccc(NC(=O)c2c(C(F)(F)F)nn(C)c2SCc2ccc(Cl)cc2)cc1C	NPY Y2 blocker 17 | NPY-Y1 antag ct inactive | NPY2 antag conf inactive
COc1ccc(-c2cc(C(=O)Nc3c(Cl)cc(Cl)cc3Cl)c3ccccc3n2)cc1OC	NPY Y2 blocker 79 | NPY-Y1 antag ct 152 | NPY2 antag conf 195
O=C(NC1CCCCC1)C(c1ccco1)N(Cc1cccnc1)C(=O)C1COc2ccccc2O1 (centres undefined)	NPY Y2 blocker 19 | NPY-Y1 antag ct inactive | NPY2 antag conf inactive
COC(=O)CC1=C(C(=O)OC)C(c2ccc(F)cc2)C(C#N)=C(N)O1 (centres undefined)	none (no result: NPY2 pot ag, NPY Y1 blocker, NPY Y2 blocker, NPY-Y1 PAM-ag)
CO/N=C(\CS(=O)(=O)Cc1ccc(OC)cc1)c1ccc(Cl)cc1	none
CCn1c(SC)nc2c1c(=O)[nH]c(=O)n2C	none (no result: NPY2 pot ag, NPY Y1 blocker, NPY Y2 blocker, NPY-Y1 PAM-ag)
CCOc1ccc(-c2nnc3sc(COc4ccccc4)nn23)cc1	none
COc1ccc(Nc2nc(N)c([N+](=O)[O-])c(NCc3ccccc3)n2)cc1	none (no result: NPY Y1 blocker, NPY Y2 blocker)
Cc1ccc(C(=O)CSc2nnc(COc3cc(C)cc(C)c3)o2)cc1	NPY Y2 blocker 21 | NPY-Y1 antag ct inactive | NPY2 antag conf 20
CCC(=O)N1CCN(c2ccc(Cl)cc2NC(=O)Cc2ccccc2)CC1	NPY Y2 blocker 21 | NPY-Y1 antag ct inactive | NPY2 antag conf inactive
CNC(=S)N1CCN(C(=O)C(=O)Nc2ccc(C(=O)OC)cc2)CC1	none (no result: NPY2 pot ag, NPY Y1 blocker, NPY Y2 blocker, NPY-Y1 PAM-ag)
c1ccc(-c2c(-c3ccccc3)n(Cc3ccco3)c3ncnc(NCCCn4ccnc4)c23)cc1	PGE2 EP2 inh 49, NPY Y2 blocker 29 | NPY-Y1 antag ct inactive | NPY2 antag conf inactive
COc1ccc(-c2nc(C#N)c(NC(C)c3ccccc3)o2)cc1OC (centres undefined)	NPY Y2 blocker 21 (no result: PGE2 EP2 inh) | NPY-Y1 antag ct inactive | NPY2 antag conf 34
CCn1c(COc2cccc3ccccc23)nnc1SCC(=O)Nc1ccc(Br)cc1	none (no result: NPY2 pot ag, NPY Y1 blocker, NPY Y2 blocker, NPY-Y1 PAM-ag)
COc1ccc(-c2n[nH]c3c2C(c2ccc(OC)c(OC)c2)N(c2ccccc2)C3=O)cc1 (centres undefined)	NPY Y2 blocker 27 | NPY-Y1 antag ct inactive | NPY2 antag conf 38
